Holding throughout (assay type): functional
One assay has as its system NCI-H460. Put plainly: Antitumor activity against human NCI-H460 cells assessed as inhibition of growth after 48 hrs using sulforhodamine B dye. The conditions noted are these: NCI-H460, 48 h. The method in brief: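 NCI-H460 plated at 0.75 × 10⁴ cells/mL, grown 24 h, then treated 48 h with five serial dilutions from DMSO stocks (DMSO at most 0.5%, vehicle control included). After fixing, washing and staining, solubilized dye read at 492 nm. GI50 (50% net growth inhibition) derived from the dose–response curve; 3–5 independent duplicate experiments, mean ± SEM.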
A general note: Sulforhodamine B stains cellular protein and so reports cell mass.

The test system of a further assay is MDA-MB-231. Put plainly: Antitumor activity against human estrogen receptor deficient MDA-MB-231 cells assessed as inhibition of growth after 48 hrs using sulforhodamine B dye. Conditions: MDA-MB-231, 48 h.
A further assay concerns MCF7. Put plainly: Antitumor activity against human MCF7 cells expressing estrogen receptor assessed as inhibition of growth after 48 hrs using sulforhodamine B dye. The conditions noted are these: MCF7, 48 h. The method in brief:
(§1)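 Cells pre-grown 24 h after plating at 1.5 × 10⁵ cells/mL, then exposed 48 h to five serial concentrations from DMSO stocks (DMSO at most 0.5%, vehicle control included). Adherent cells fixed, washed and stained; bound dye solubilized and absorbance read at 492 nm. GI50 (50% inhibition of net growth) from dose–response curve; 3–5 independent experiments in duplicate, mean ± SEM.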

Another assay concerns SF-268. As to the kind of experiment: Antitumor activity against human SF268 cells assessed as inhibition of growth after 48 hrs using sulforhodamine B dye. The conditions noted are these: SF-268, 48 h. The method in brief:
as §1

A value given as a limit tells only on which side of the number the result lay.

This note sets out measurements from ChEMBL document CHEMBL1153767, “Bromoalkoxyxanthones as promising antitumor agents: synthesis, crystal structure and effect on human tumor cell lines” (2009).

The GI50 is the concentration that inhibits growth by half. With `O=c1c2ccccc2oc2cccc(OCCCCCCBr)c12`, the 50% growth inhibitory concentration (GI50) in the assay on NCI-H460 was 30.7 µM; with MDA-MB-231, over 100 µM; with MCF7, 22.7 µM; in the assay on SF-268, 30.2 µM.

With `O=C(c1ccccc1O)c1ccc(O)cc1O`, the concentration for 50% growth inhibition (GI50) in the assay on NCI-H460 is 91.2 µM; with MCF7 it was 100 µM; in the assay on SF-268, over 100 µM.

With `O=c1c2ccccc2oc2cccc(OCCCCCCOc3cccc4oc5ccccc5c(=O)c34)c12`, the 50% growth inhibitory concentration (GI50) in the assay with NCI-H460, in the assay on MDA-MB-231, in the assay with MCF7 and in the assay with SF-268 was over 100 µM each time.

In the case of `O=c1c2ccccc2oc2c(O)c(OCCCCCCBr)ccc12`, the concentration for 50% growth inhibition (GI50) with NCI-H460, with MDA-MB-231, in the assay with MCF7 and in the assay on SF-268 was over 100 µM in each case.

With `O=c1c2ccccc2oc2cccc(O)c12`, the GI50 is 84.9 µM with NCI-H460, 66 µM in the assay with MDA-MB-231, over 100 µM in the assay on MCF7 and 70.8 µM in the assay on SF-268.

In the case of `O=c1c2ccccc2oc2c(O)c(O)ccc12` [3,4-DIHYDROXYXANTHONE], the GI50 in the assay with NCI-H460 turned out to be 11.4 µM; in the assay on MDA-MB-231, 22.8 µM; in the assay with MCF7 it was 52.4 µM; in the assay with SF-268, 22.6 µM.

For `O=c1c2ccccc2oc2c(OCCCCCCBr)c(OCCCCCCBr)ccc12`, the GI50 in the assay on NCI-H460 was over 100 µM; in the assay on MDA-MB-231, 56.8 µM; in the assay with MCF7, 20.5 µM; in the assay on SF-268, over 100 µM.

Turning to `COc1cccc2c1C(=O)c1c(O)c3c(c(O)c1C2=O)C[C@@](O)(C(=O)CO)C[C@@H]3O[C@H]1C[C@H](N)[C@H](O)[C@H](C)O1` [DOXORUBICIN], the GI50 with NCI-H460 is 0.094 µM; in the assay with MDA-MB-231, 0.0109 µM; in the assay with SF-268, 0.094 µM.
